Published values from different studies.
Lines come from different studies, so protocols differ.
Effect on: cell growth or viability

O=C(Nc1cnn2ccc(N3CCC[C@@H]3c3cc(F)ccc3F)nc12)N1CC[C@H](O)C1
IC50 (KM12; ATP luminescence; 72 h): > 50 µM

Cc1ccc2c(c1)C(=NNc1nc3ccccc3n(C)c1=O)C(=O)N2
inhibition (ZR75; 30 µM): 71%

COc1ccc2c(c1)/C(=N/NC(=O)c1cc3ccccc3[nH]1)C(=O)N2C
inhibition (ZR75; 30 µM): 82.5%

COc1ccc(-c2nc(NN=C3C(=O)Nc4ccc(F)cc43)c3ccccc3n2)cc1OC
inhibition (ZR75; 30 µM): 26.5%

CC(C)(C)c1nc(-c2cccc(NS(=O)(=O)c3c(F)cccc3F)c2F)c(-c2ccnc(N)n2)s1
viability (WM 266-4; MTT; 100 µM; 48 h): 38.1%

COc1cccc(Oc2ccccc2NC(=O)CNC(=O)c2cccc3ccccc23)c1
GI50 (SR; SRB; 48 h): 0.115 µM

O=C(N/N=C1\C(=O)N(c2ccccc2)c2ccccc21)c1cc2ccccc2[nH]1
inhibition (ZR75; 30 µM): 92.2%

Cc1ccc(C(CS(=O)(=O)c2ccccc2)=NNC2=NC(=O)C(=NNc3ccccc3)S2)cc1
viability (WM 266-4; MTT; 100 µM; 48 h): 35.7%

Cc1cc(C)n(C(=S)[S][Au][PH](CCCCCC[PH]([Au][S]C(=S)n2nc(C)cc2C)(c2ccccc2)c2ccccc2)(c2ccccc2)c2ccccc2)n1
GI50 (KM12): 0.386 µM

Cc1ccc2c(c1)C(=NNc1nnc(Cc3ccccc3)c3ccccc13)C(=O)N2
inhibition (ZR75; 30 µM): 69.6%

COc1ccc2c(c1)/C(=N/NC(=O)c1cc3ccccc3[nH]1)C(=O)N2
inhibition (ZR75; 30 µM): 65.9%

CCN(CC)CCNC(=O)c1c(C)[nH]c(/C=C2\C(=O)Nc3ccc(F)cc32)c1C
inhibition (ZR75; 30 µM): 90.7%

O=C(Cc1ccc(C(F)(F)F)cc1)Nc1cccc(C(=O)Nc2ccc3[nH]ncc3c2)c1
IC50 (KM12; ATP luminescence; 72 h): 48.4 µM

CN1C(=O)/C(=N\NC(=O)c2cc3ccccc3[nH]2)c2cc(Cl)ccc21
inhibition (ZR75; 30 µM): 81.8%

COc1ccc(C2=Nn3c(NN=C4C(=O)Nc5ccc(OC)cc54)nnc3SC2)cc1
inhibition (SR; SRB; 10 µM): 36%

CN1CCN(c2ccc(C(=O)Nc3n[nH]c4ccc(Cc5cc(F)cc(F)c5)cc34)c(NC3CCOCC3)c2)CC1
IC50 (KM12; ATP luminescence; 72 h): 23.6 µM

Cc1ccc(C(CS(=O)(=O)c2ccccc2)=NN=C2N=C(c3ccc(Br)cc3)CS2)cc1
viability (WM 266-4; MTT; 0.4 µM; 48 h): 63.8%

COc1ccc2c(c1)C(=NNc1ncnc3cc(OC)c(OC)cc13)C(=O)N2
inhibition (ZR75; 10 µM): 32%

C=CC(=O)N1CCC[C@@H](n2nc(-c3ccc(Oc4ccccc4)cc3)c3c(N)ncnc32)C1
GI50 (JeKo-1; ATP luminescence; 72 h): 20.1 µM

Cn1c(=O)c(NN=C2C(=O)Nc3ccc(Br)cc32)nc2ccccc21
inhibition (ZR75; 30 µM): 62.1%

O=C1Nc2ccccc2/C1=N/NC(=O)c1cc2ccccc2[nH]1
inhibition (ZR75; 30 µM): 57.7%

CNC(=O)c1cc(Oc2ccc(NC(=O)Nc3ccc(Cl)c(C(F)(F)F)c3)cc2)ccn1
viability (WM 266-4; MTT; 6.3 µM; 48 h): 50.7%

C=CC(=O)N1CCC[C@@H](n2nc(-c3ccc(Oc4ccccc4)cc3)c3c(N)ncnc32)C1
GI50 (KMS-12-BM; 48 h): > 10 µM

NC(=S)NN=C(CS(=O)(=O)c1ccccc1)c1ccc(F)cc1
viability (WM 266-4; MTT; 0.4 µM; 48 h): 58%

O=C1Nc2ccccc2C1=NNc1nnc(Cc2ccccc2)c2ccccc12
inhibition (ZR75; 30 µM): 54.3%

Cc1ccc(C(CS(=O)(=O)c2ccccc2)=NNc2nc(-c3ccc(OCCCCOc4ccc(-c5csc(NN=C(CS(=O)(=O)c6ccccc6)c6ccc(C)cc6)n5)cc4)cc3)cs2)cc1
viability (WM 266-4; MTT; 25 µM; 48 h): 48.8%

Cn1c(=O)c(NN=C2C(=O)Nc3ccc(F)cc32)nc2ccccc21
inhibition (ZR75; 30 µM): 22.6%
